Laboratory results reported in ChEMBL document CHEMBL1811836, “Probes for narcotic receptor mediated phenomena. Part 42: synthesis and in vitro pharmacological characterization of the N-methyl and N-phenethyl analogues of the racemic ortho-c and para-c oxide-bridged phenylmorphans” (Bioorg Med Chem, 2011).

Experiments:
[1] = target: T1, Kappa-type opioid receptor (Homo sapiens, UniProt P41145); test: Displacement of [3H]U69,593 from human recombinant kappa opioid receptor expressed in CHO cells after 2 hrs by liquid scintillation counting; type: cell-based
How it was run: (§1)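 Membranes from stably transfected hDOR-CHO or hKOR-CHO cells, washed in ice-cold 10 mM Tris-HCl pH 7.4. Binding in 50 mM Tris-HCl pH 7.4 with protease inhibitors, about 30 µg protein per tube. Radioligand about 2 nM against 10 drug concentrations, triplicate, 2 h at 25 °C, GF/B filtration.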

Homo sapiens [2] = species: Homo sapiens; test: Selectivity ratio Ki for human kappa opioid receptor to Ki for human mu opioid receptor
How it was run: (§2)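 Ki values from radioligand displacement on membranes of stably transfected human receptor CHO cells. […] Incubation 2 h at 25 °C, triplicate, filtration. Ki from pooled logistic IC50 by Cheng-Prusoff; ratio taken against the MOR Ki.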

[3] = target: Delta-type opioid receptor (Homo sapiens, UniProt P41143); test: Displacement of [3H]DADLE from human recombinant delta opioid receptor expressed in recombinant hDOR-CHO cells after 2 hrs by liquid scintillation counting; type: cell-based; how it was run: as §1
[4] = target: T1, Kappa-type opioid receptor; conditions: CHO
Mu-type opioid receptor [5] = target: T2, Mu-type opioid receptor (Homo sapiens, UniProt P35372); test: Ratio of morphine Ki to compound Ki for human mu opioid receptor
Mu-type opioid receptor [6] = target: T2, Mu-type opioid receptor; test: Displacement of [3H]DAMGO from human recombinant mu opioid receptor expressed in CHO cells after 2 hrs by liquid scintillation counting; type: cell-based
Mu-type opioid receptor [7] = target: T2, Mu-type opioid receptor; test: Ratio of naloxone Ke to compound Ke for human mu opioid receptor
Homo sapiens [8] = species: Homo sapiens; test: Selectivity ratio Ki for human delta opioid receptor to Ki for human mu opioid receptor; how it was run: as §2

Delta-type opioid receptor, sequence (P41143 whole entry): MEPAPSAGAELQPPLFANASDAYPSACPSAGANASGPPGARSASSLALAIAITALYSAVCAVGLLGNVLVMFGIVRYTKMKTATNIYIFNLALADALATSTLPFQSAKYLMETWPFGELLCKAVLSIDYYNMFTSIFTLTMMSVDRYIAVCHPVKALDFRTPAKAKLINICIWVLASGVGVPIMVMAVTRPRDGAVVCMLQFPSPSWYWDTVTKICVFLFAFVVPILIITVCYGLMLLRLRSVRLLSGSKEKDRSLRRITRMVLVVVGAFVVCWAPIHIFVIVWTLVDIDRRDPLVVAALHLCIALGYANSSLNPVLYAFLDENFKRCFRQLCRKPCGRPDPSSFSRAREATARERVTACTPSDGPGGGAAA
T2 sequence (P35372 whole entry): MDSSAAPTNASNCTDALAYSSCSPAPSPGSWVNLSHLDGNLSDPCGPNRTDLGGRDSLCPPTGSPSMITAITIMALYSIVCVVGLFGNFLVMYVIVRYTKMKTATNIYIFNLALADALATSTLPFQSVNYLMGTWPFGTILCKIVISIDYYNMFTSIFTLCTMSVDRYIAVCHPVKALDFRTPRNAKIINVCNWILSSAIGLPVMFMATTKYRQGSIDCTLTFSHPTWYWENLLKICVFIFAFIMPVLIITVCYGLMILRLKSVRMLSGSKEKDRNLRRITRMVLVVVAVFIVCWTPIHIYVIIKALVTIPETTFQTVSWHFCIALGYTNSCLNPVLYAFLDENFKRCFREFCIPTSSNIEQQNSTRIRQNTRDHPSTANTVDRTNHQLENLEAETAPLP
T1 sequence (P41145 whole entry): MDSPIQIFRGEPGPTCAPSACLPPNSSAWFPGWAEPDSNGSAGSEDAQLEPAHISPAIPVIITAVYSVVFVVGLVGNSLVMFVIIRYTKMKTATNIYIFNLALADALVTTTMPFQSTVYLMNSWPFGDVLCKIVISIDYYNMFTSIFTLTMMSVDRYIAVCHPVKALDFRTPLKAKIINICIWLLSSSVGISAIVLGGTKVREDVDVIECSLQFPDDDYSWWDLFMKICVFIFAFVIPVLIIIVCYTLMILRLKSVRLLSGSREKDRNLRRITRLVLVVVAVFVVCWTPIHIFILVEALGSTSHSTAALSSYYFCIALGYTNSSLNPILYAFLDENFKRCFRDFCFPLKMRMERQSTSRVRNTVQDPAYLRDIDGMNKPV

SMILES: Oc1cccc2c1O[C@@H]1CN(CCc3ccccc3)[C@@H]3CCC[C@]21C3 (relative stereo)
- Ki [1]: 51 nM
- Ratio Ki (Homo sapiens [2]): 50
- Ki [3]: 1230 nM
- Ke [4]: 1.79 nM
- Ratio Ki (Mu-type opioid receptor [5]): 2
- Ki (Mu-type opioid receptor [6]): 1.1 nM
- Ratio Ke (Mu-type opioid receptor [7]): 3
- Ratio Ki (Homo sapiens [8]): 1200

SMILES: CN1C[C@H]2Oc3ccc(O)cc3[C@@]23CCC[C@@H]1C3 (relative stereo)
- Ki [1]: 1080 nM
- Ki [3]: > 5200 nM
- Ki (Mu-type opioid receptor [6]): 1500 nM

SMILES: Oc1ccc2c(c1)[C@]13CCC[C@H](C1)N(CCc1ccccc1)C[C@H]3O2 (relative stereo)
- Ki [1]: 1230 nM
- Ki [3]: 1250 nM
- Ki (Mu-type opioid receptor [6]): 67 nM

SMILES: CN1C[C@H]2Oc3c(O)cccc3[C@@]23CCC[C@@H]1C3 (relative stereo)
- Ki [1]: > 40000 nM
- Ki [3]: > 5200 nM
- Ki (Mu-type opioid receptor [6]): 619 nM
